Active and inactive are the calls of the source. The rule behind the calls is not given here.
Legend:
[1] = molecular target: T1, Proton-coupled folate transporter (Homo sapiens) (UniProt Q96NT5); assay: Inhibition of human PCFT expressed in Chinese hamster R2/PCFT4 cells assessed as reduction in [3H]MTX uptake at pH 5.5 at 1 uM measured over 2 mins relative to control; assay type: cell-based
T1 sequence (whole entry): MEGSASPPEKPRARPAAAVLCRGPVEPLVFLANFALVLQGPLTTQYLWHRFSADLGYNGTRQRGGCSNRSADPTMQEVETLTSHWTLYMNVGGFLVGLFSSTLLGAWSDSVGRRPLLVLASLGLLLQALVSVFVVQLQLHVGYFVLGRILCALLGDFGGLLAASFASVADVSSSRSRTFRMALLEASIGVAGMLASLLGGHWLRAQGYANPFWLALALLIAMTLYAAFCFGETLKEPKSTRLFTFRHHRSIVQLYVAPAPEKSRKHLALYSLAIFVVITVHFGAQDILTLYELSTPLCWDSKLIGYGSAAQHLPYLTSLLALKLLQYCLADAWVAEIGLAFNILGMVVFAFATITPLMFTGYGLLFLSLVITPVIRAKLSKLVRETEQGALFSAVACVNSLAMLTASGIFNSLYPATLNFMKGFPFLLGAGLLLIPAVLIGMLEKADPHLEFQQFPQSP

[2] = molecular target: T2, Proton-coupled folate transporter (Homo sapiens, UniProt Q96NT5); assay: Inhibition of human PCFT expressed in Chinese hamster R2/PCFT4 cells assessed as reduction in [3H]MTX uptake at pH 5.5 measured over 2 mins by Dixon plot analysis; assay type: cell-based
T2 sequence (Q96NT5 whole entry): T1 sequence (whole entry)
Procedure, shortened: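 Competitor concentrations ranged from 0.05 to 0.5 μM. Ki was obtained by Dixon plot. Mean ± SE of four independent experiments.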

[3] = molecular target: T1, Proton-coupled folate transporter (Homo sapiens); assay: Inhibition of human PCFT expressed in Chinese hamster R2/PCFT4 cells assessed as reduction in [3H]MTX uptake at pH 5.5 at 1 to 10 uM measured over 2 mins; assay type: cell-based
[4] = molecular target: Folate receptor alpha (Homo sapiens) (UniProt P15328); assay: Displacement of [3H]folic acid from human FRalpha expressed in Chinese hamster RT16 cells at 10 to 1000 nM after 15 mins; assay type: cell-based
Procedure, shortened: (§1)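 RT16 (FRα) or D4 (FRβ) CHO cells at ~80% confluence were washed with PBS at 4 °C, then with pH 3.5 acetate buffer to strip bound folate, then HEPES-buffered saline pH 7.4. Cells were incubated with 50 nM [³H]folic acid plus competitor (10–1000 nM) for 15 min at 4 °C, washed, and solubilized in NaOH. Bound radioactivity was normalized to protein.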

[5] = molecular target: T1, Proton-coupled folate transporter (Homo sapiens); assay: Inhibition of human PCFT expressed in Chinese hamster R2/PCFT4 cells assessed as reduction in [3H]MTX uptake at pH 5.5 at 10 uM measured over 2 mins relative to control; assay type: cell-based
[6] = molecular target: Folate receptor beta (Homo sapiens) (UniProt P14207); assay: Displacement of [3H]folic acid from human FRbeta expressed in Chinese hamster D4 cells at 10 to 1000 nM after 15 mins; assay type: cell-based; procedure, shortened: as §1
IGROV-1 [7] = assay: Antiproliferative activity against FRalpha […] human IGROV1 KD4 cells after 96 hrs by Cell-Titer Blue assay; assay type: functional, cell-based; details: IGROV-1, 96 h
IGROV-1 [8] = assay: Antiproliferative activity against human IGROV1 cells harboring non targeted control shRNA sequence after 96 hrs by Cell-Titer Blue assay; assay type: functional, cell-based; details: IGROV-1, 96 h
IGROV-1 [9] = assay: Antiproliferative activity against wild type human IGROV1 cells after 96 hrs by Cell-Titer Blue assay; assay type: functional, cell-based; details: IGROV-1, 96 h
A2780 = assay: Antiproliferative activity against human A2780 cells after 96 hrs by Cell-Titer Blue assay; assay type: functional, cell-based; details: A2780, 96 h
IGROV-1 [10] = assay: Antiproliferative activity against FRalpha […] human IGROV1 KD10 cells after 96 hrs by Cell-Titer Blue assay; assay type: functional, cell-based; details: IGROV-1, 96 h
[11] = molecular target: T3, Reduced folate transporter (Homo sapiens) (UniProt P41440); assay: Inhibition of human RFC2 expressed in human HeLa R1-11 cells assessed as reduction in [3H]MTX uptake at pH 7.2 at 1 uM measured over 2 mins relative to control; assay type: cell-based
T3 sequence (whole entry): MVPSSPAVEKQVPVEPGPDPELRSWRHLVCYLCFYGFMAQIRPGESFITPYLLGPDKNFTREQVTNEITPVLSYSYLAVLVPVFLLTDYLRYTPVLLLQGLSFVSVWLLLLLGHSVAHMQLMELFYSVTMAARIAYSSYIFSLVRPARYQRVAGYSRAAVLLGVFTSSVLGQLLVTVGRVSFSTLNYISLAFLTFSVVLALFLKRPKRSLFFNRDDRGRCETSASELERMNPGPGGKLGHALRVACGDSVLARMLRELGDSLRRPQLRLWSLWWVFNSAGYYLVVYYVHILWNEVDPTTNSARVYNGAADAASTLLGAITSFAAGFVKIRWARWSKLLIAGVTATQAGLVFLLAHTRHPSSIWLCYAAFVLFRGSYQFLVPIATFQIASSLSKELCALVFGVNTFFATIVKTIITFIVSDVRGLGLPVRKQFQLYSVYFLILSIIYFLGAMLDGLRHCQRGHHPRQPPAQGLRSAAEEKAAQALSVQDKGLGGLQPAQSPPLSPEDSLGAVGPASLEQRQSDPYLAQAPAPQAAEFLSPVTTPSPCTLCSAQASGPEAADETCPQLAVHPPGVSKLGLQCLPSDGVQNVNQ

[12] = molecular target: T3, Reduced folate transporter (Homo sapiens); assay: Inhibition of human RFC2 expressed in human HeLa R1-11 cells assessed as reduction in [3H]MTX uptake at pH 7.2 at 10 uM measured over 2 mins relative to control; assay type: cell-based
[13] = Antiproliferative activity in Chinese hamster R2 cells deficient in RFC, PCFT, and FRalpha assessed as reduction in cell growth after 96 hrs by Cell-Titer Blue assay; assay type: cell-based; details: Cricetulus griseus, R2, 96 h
IGROV-1 [14] = assay: Anticlonogenic activity against human IGROV1 cells incubated for 24 hrs followed by compound wash out and measured after 10 days by methylene blue staining-based assay; assay type: functional, cell-based
Procedure, shortened: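 IGROV1 cells plated in folate-free RPMI 1640 (pH 7.2), 10% dialyzed FBS, 25 nM LCV. After 24 h adherence, exposed to drug (0–20 μM) for 24 h at pH 6.8 (25 mM PIPES/25 mM HEPES). Washed, then grown drug-free at pH 7.2 (100 mM HEPES) with 25 nM LCV for up to 10 days at 37 °C. Colonies stained with methylene blue and counted electronically. Values normalized to vehicle controls. Triplicate experiments.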

IGROV-1 [15] = assay: Antiproliferative activity against human IGROV1 cells at 1 to 1000 nM in presence of 320 uM AICA after 96 hrs by Cell-Titer Blue assay; assay type: functional, cell-based
Procedure, shortened: (§2)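 IGROV1 cells, 2000/well, in folate-free RPMI 1640 with 10% dialyzed FBS, L-glutamine, 25 nM LCV. A range of drug concentrations was given with thymidine (10 μM), adenosine (60 μM) or AICA (320 μM) added. After 96 h, proliferation was measured by Cell-Titer Blue fluorescence. At least triplicate experiments.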

IGROV-1 [16] = assay: Antiproliferative activity against human IGROV1 cells at 1 to 1000 nM in presence of 60 uM adenosine after 96 hrs by Cell-Titer Blue assay; assay type: functional, cell-based; procedure, shortened: as §2
[17] = molecular target: T4, Trifunctional purine biosynthetic protein adenosine-3 (Homo sapiens, UniProt P22102); assay: Inhibition of GARFTase in human IGROV1 cells assessed as decrease in incorporation of [14C(U)glycine into [14C]formyl GAR formation after 24 hrs; assay type: cell-based
T4 sequence (P22102 whole entry): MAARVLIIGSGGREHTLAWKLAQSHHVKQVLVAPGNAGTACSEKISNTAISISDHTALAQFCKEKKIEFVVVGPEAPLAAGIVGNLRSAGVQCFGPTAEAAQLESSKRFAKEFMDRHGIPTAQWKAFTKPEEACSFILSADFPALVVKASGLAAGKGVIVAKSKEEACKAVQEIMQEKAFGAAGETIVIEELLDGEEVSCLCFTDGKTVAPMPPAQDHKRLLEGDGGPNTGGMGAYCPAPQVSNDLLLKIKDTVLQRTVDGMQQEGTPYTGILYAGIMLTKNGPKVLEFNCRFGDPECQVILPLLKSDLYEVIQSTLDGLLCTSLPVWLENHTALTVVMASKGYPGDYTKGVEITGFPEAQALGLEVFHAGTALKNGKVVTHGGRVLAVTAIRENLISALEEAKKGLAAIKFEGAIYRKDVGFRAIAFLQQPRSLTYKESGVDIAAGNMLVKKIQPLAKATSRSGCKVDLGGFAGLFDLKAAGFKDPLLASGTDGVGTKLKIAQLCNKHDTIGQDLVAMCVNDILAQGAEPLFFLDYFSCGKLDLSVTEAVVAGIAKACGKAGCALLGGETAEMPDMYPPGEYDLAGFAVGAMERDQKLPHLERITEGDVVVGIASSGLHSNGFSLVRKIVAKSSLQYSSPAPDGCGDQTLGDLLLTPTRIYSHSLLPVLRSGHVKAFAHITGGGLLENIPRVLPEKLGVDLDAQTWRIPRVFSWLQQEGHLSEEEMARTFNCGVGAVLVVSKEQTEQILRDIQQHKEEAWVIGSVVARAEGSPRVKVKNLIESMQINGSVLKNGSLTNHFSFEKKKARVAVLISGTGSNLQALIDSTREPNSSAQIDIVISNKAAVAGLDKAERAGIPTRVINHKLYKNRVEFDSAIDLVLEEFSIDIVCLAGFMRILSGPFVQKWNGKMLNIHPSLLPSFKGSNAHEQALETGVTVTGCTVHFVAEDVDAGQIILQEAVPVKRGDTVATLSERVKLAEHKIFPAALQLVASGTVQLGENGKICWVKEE

IGROV-1 [18] = assay: Antiproliferative activity against human IGROV1 cells at 1 to 1000 nM in presence of 10 uM thymidine after 96 hrs by Cell-Titer Blue assay; assay type: functional, cell-based; procedure, shortened: as §2
[19] = molecular target: T3, Reduced folate transporter (Homo sapiens); assay: Inhibition of human RFC2 expressed in human HeLa R1-11 cells assessed as reduction in [3H]MTX uptake at pH 7.2 at 10 uM measured over 2 mins relative to control

Folate receptor alpha (Homo sapiens), sequence (P15328 25-234 limits assumed): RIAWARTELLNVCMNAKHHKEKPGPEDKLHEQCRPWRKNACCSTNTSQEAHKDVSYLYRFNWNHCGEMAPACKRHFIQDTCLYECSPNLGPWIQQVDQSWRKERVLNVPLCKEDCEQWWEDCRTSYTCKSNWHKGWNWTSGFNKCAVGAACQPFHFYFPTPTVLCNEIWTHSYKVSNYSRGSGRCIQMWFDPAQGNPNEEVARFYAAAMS
Folate receptor beta (Homo sapiens), sequence (P14207 17-230 limits assumed): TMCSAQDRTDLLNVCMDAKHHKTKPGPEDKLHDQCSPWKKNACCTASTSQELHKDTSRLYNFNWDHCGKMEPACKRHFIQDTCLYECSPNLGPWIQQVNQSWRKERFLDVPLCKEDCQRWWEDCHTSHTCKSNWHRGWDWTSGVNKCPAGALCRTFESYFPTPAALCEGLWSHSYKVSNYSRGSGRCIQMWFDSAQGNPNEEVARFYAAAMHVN

Structure (SMILES)	inhibition [1]	Ki [2]	inhibition [3]	inhibition [4]	inhibition [5]	IC50 (A2780)	inhibition [11]	inhibition [12]	IC50 (IGROV-1 [14])	IC50 [17]	inhibition [19]	inhibition [6]	IC50 (IGROV-1 [7])	IC50 (IGROV-1 [8])	IC50 (IGROV-1 [9])	IC50 (IGROV-1 [10])	IC50 [13]	Activity (IGROV-1 [15])	Activity (IGROV-1 [16])	Activity (IGROV-1 [18])
Nc1nc2[nH]c(CCCCc3csc(C(=O)N[C@@H](CCC(=O)O)C(=O)O)c3)cc2c(=O)[nH]1	Active	360 nM	Active	Active	Active	28.8 nM	inactive	inactive	–	–	–	Active	> 1000 nM	40.7 nM	54.3 nM	> 1000 nM	> 1000 nM	–	–	–
Nc1nc2[nH]cc(CCc3ccc(C(=O)N[C@@H](CCC(=O)O)C(=O)O)cc3)c2c(=O)[nH]1 [PEMETREXED]	–	–	–	–	–	39.4 nM	inactive	inactive	> 20 µM	–	–	–	46.6 nM	71 nM	104 nM	22.2 nM	–	–	–	–
Nc1nc(N)c2nc(CNc3ccc(C(=O)N[C@@H](CCCNC(=O)c4ccccc4C(=O)O)C(=O)O)cc3)cnc2n1	Active	–	Active	–	Active	–	inactive	inactive	–	–	–	–	–	–	–	–	–	–	–	–
Nc1nc2[nH]c(CCCCc3ccc(C(=O)N[C@@H](CCC(=O)O)C(=O)O)cc3)cc2c(=O)[nH]1	–	–	–	–	–	14.2 nM	inactive	inactive	–	–	–	–	–	–	–	> 1000 nM	–	–	–	–

The next lines start with results.

inhibition [1]	Ki [2]	inhibition [3]	inhibition [4]	inhibition [5]	IC50 (A2780)	inhibition [11]	inhibition [12]	IC50 (IGROV-1 [14])	IC50 [17]	inhibition [19]	Structure (SMILES)	inhibition [6]	IC50 (IGROV-1 [7])	IC50 (IGROV-1 [8])	IC50 (IGROV-1 [9])	IC50 (IGROV-1 [10])	IC50 [13]	Activity (IGROV-1 [15])	Activity (IGROV-1 [16])	Activity (IGROV-1 [18])
60 to 85%	–	–	Active	90 to 95%	–	inactive	inactive	–	2 nM	–	Nc1nc2[nH]c(CCCCc3cnc(C(=O)N[C@@H](CCC(=O)O)C(=O)O)c(F)c3)cc2c(=O)[nH]1	–	> 1000 nM	–	–	> 1000 nM	> 1000 nM	inactive	inactive	Active
60 to 85%	70 nM	Active	Active	90 to 95%	7.6 nM	–	< 30%	–	1.2 nM	< 30%	Nc1nc2[nH]c(CCCc3csc(C(=O)N[C@@H](CCC(=O)O)C(=O)O)c3F)cc2c(=O)[nH]1	Active	85.6 nM	5.61 nM	6.92 nM	42.2 nM	20.5 nM	–	–	–
Active	630 nM	Active	–	Active	2.72 nM	inactive	inactive	–	–	–	Nc1nc2[nH]c(CCCc3ccc(C(=O)N[C@@H](CCC(=O)O)C(=O)O)cc3)cc2c(=O)[nH]1	–	–	–	–	–	> 1000 nM	inactive	inactive	Active
Active	240 nM	Active	Active	Active	5.42 nM	inactive	inactive	–	–	–	Nc1nc2[nH]c(CCCCc3ccc(C(=O)N[C@@H](CCC(=O)O)C(=O)O)nc3)cc2c(=O)[nH]1	–	64.1 nM	1.55 nM	1.87 nM	30.5 nM	–	–	–	–
60 to 85%	–	–	Active	90 to 95%	–	inactive	inactive	–	–	–	Nc1nc2[nH]c(CCCCc3ccc(C(=O)N[C@@H](CCC(=O)O)C(=O)O)c(F)c3)cc2c(=O)[nH]1	–	–	–	–	–	–	inactive	inactive	Active
